# According to ChEMBL document CHEMBL1123703, “Hydroxamic acid inhibitors of 5-lipoxygenase” (J Med Chem, 1987):
# Tests used:
# [1] = target: T1, Polyunsaturated fatty acid 5-lipoxygenase (Rattus norvegicus, UniProt P12527); assay: In vitro inhibitory activity against RBL-1 5-LO; assay type: cell-based
# T1 sequence (P12527 whole entry): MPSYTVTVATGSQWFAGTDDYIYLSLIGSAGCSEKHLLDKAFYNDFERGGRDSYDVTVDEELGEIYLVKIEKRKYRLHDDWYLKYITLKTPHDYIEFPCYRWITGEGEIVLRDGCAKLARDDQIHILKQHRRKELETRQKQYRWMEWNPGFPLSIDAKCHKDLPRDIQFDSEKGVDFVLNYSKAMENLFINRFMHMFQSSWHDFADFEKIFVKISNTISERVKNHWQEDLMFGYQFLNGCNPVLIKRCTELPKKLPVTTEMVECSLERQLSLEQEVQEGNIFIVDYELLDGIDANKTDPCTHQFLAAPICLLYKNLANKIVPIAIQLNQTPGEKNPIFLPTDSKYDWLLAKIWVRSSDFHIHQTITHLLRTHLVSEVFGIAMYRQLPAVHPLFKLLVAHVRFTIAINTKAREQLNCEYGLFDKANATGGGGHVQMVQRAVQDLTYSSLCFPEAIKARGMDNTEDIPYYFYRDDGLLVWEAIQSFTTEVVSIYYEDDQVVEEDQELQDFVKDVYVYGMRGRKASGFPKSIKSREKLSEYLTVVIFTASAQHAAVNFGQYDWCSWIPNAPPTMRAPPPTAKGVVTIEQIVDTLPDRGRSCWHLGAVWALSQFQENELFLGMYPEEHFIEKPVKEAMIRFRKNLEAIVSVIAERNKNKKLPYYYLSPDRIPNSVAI
# [2] = target: T2, Polyunsaturated fatty acid 5-lipoxygenase (Rattus norvegicus) (UniProt P12527); assay: Percent inhibition against RBL-1 5-LO in vitro at 300 uM; assay type: cell-based
# T2 sequence (whole entry): T1 sequence (P12527 whole entry)
# In short: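 20000g supernatant from 1.5 million homogenized RBL-1 cells, with test compound, in 200-μL incubations. Reactions were started with radiolabeled arachidonic acid and stopped by acidification and ether extraction. Products were separated from unconverted substrate by TLC and counted by liquid scintillation. Inhibition was taken from product formed with versus without inhibitor. Run in triplicate.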
# [3] = target: T2, Polyunsaturated fatty acid 5-lipoxygenase (Rattus norvegicus); assay: Percent inhibition against RBL-1 5-LO in vitro at 100 uM; assay type: cell-based
# In short: (§1)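 200-μL incubations held the 20000g supernatant of 1.5 million homogenized RBL-1 cells plus compound. Radiolabeled arachidonic acid started the reaction; acidification and ether extraction ended it. Product was resolved by TLC and counted by liquid scintillation, in triplicate. Inhibition was taken from the ratio of product formed with and without inhibitor.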
# [4] = target: Prostaglandin G/H synthase 1 (Ovis aries) (UniProt P05979); assay: Compound was tested for the percent of inhibition against sheep seminal vesicle cyclooxygenase at 100 uM
# [5] = target: T1, Polyunsaturated fatty acid 5-lipoxygenase; assay: Compound was tested for its inhibition activity against the 5-LO in isolated enzyme
# In short: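 5-LO from the 20000g supernatant of 1.5 million homogenized RBL-1 cells, in 200-μL incubations across a range of compound concentrations. Reaction started with radiolabeled arachidonic acid and stopped by acidification and ether extraction. Products were separated from substrate by TLC and counted by liquid scintillation, in triplicate.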
# [6] = tested on: Seed linoleate 15-lipoxygenase (Glycine max); assay: Compound was tested for the percent of inhibition against soybean 15-LO (at 100 uM)
# [7] = target: T3, Polyunsaturated fatty acid lipoxygenase ALOX12 (Homo sapiens) (UniProt P18054); assay: Compound was tested for the percent of inhibition against 12-LO at 10 uM; assay type: functional
# T3 sequence (whole entry): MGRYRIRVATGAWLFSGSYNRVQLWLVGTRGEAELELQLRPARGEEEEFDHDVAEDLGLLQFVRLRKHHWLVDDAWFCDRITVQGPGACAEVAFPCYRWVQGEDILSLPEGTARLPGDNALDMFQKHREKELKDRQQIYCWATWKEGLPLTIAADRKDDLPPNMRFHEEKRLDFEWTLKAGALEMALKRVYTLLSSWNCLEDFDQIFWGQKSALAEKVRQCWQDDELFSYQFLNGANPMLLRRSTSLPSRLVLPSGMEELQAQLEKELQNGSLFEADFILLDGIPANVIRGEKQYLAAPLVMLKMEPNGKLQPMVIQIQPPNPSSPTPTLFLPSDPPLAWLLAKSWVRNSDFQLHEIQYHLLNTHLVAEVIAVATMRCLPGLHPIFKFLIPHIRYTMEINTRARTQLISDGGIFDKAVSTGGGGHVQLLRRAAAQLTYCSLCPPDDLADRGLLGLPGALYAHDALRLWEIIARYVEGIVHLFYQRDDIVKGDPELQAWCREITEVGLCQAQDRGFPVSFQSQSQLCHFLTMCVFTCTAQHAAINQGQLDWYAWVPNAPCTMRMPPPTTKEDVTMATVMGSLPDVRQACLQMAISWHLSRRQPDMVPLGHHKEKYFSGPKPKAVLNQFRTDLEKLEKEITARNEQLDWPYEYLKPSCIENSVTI
# In short: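 The RBL-1 enzyme was replaced by human platelet 12-lipoxygenase, soybean 15-lipoxygenase or sheep seminal vesicle cyclooxygenase. Reactions were started with radiolabeled arachidonic acid and stopped by acidification and ether extraction. Products were separated by TLC and counted by liquid scintillation, in triplicate. Inhibition was taken from the ratio of product formed with and without inhibitor.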
# [8] = target: T2, Polyunsaturated fatty acid 5-lipoxygenase (Rattus norvegicus); assay: Compound was tested for the percent of inhibition against 5-LO at 10 uM; in short: as §1
# [9] = target: T1, Polyunsaturated fatty acid 5-lipoxygenase; assay: Compound was tested for its inhibition activity against 5-LO of the whole cell in vitro in rat.
# [10] = target: T2, Polyunsaturated fatty acid 5-lipoxygenase (Rattus norvegicus); assay: Percent inhibition against RBL-1 5-LO in vitro at 10 uM; assay type: cell-based; in short: as §1
# [11] = target: T2, Polyunsaturated fatty acid 5-lipoxygenase (Rattus norvegicus); assay: Percent inhibition against RBL-1 5-LO in vitro at 30 uM; assay type: cell-based; in short: as §1
# Prostaglandin G/H synthase 1 (Ovis aries), sequence (P05979 whole entry, looked up): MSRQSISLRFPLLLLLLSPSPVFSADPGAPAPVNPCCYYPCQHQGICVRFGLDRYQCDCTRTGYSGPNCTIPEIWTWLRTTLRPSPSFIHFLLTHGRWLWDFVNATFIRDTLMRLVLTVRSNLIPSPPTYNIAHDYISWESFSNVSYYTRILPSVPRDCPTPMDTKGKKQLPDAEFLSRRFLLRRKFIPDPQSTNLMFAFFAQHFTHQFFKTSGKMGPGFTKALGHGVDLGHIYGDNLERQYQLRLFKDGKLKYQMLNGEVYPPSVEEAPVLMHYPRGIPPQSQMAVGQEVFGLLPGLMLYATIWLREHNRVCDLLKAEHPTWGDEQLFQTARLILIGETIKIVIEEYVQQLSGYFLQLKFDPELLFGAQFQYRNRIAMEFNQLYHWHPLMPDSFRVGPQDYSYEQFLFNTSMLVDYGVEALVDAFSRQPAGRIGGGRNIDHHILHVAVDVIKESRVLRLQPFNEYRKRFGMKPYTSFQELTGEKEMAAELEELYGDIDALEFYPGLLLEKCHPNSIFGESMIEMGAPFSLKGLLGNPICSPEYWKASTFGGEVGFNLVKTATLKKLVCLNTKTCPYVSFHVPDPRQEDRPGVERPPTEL
SMILES,IC50 [1],other results
O=C(/C=C/c1ccc2ccccc2c1)N(O)c1ccccc1,0.052 µM,
Cc1ccc(C(=O)NO)cc1,65 µM,
O=C(CCCc1ccccc1)NO [PHENYLBUTYRYLHYDROXAMIC ACID],27 µM,
O=C(NO)c1ccccc1 [BENZOHYDROXAMATE],110 µM,
O=C(/C=C\c1ccccc1)NO,31 µM,
Nc1ccc(C(=O)NO)cc1,> 400 µM,
NC(=O)c1ccc2ccccc2c1,,inhibition [2]: 9%
Cc1cc(C)c(-c2ccc(C(=O)NO)cc2)c(C)c1,0.29 µM,
CO/C(=N\O)c1ccc2ccccc2c1,,inhibition [2]: 74%
O=C(CO)c1ccc2ccccc2c1,,inhibition [3]: 15%
O=C(NO)c1ccc(-c2ccccc2)cc1,,inhibition [4]: 50%; IC50 [5]: 4 µM; inhibition [6]: 30%; inhibition [7]: 86%; inhibition [8]: 86%; IC50 [9]: 3.3 µM
CCCCCCCCOc1ccc2cc(C(=O)NO)ccc2c1,7.1 µM,
CCCCC/C=C\CCOc1ccc2cc(C(=O)NO)ccc2c1,2.9 µM,
O=C(/C=C/c1ccc2ccccc2c1)N(O)C1CCCCC1,0.1 µM,
O=C(NO)c1ccc(-c2cccc3ccccc23)cc1,0.18 µM,
CCCCCCCCCOc1ccc2cc(C(=O)NO)ccc2c1,,inhibition [10]: 33%

SMILES,IC50 [1],other results
CCCCCCCCCCCCOc1ccc2cc(C(=O)NO)ccc2c1,,inhibition [10]: 11%
O=C(Cc1ccc2ccccc2c1)NO,19 µM,
O=C(C#Cc1ccccc1)NO,46 µM,
CONC(=O)c1ccc2ccccc2c1,,inhibition [11]: 0%
O=C(NO)c1cccc2ccccc12,43 µM,
O=C(CCc1ccccc1)NO,87 µM,
O=C(Cc1ccccc1)NO [PHENYLACETOHYDROXAMIC ACID],300 µM,
O=C(O)c1ccc2ccccc2c1,,inhibition [2]: 0%
O=C(NO)c1ccc(Br)cc1,14 µM,
O=S(=O)(NO)c1ccc2ccccc2c1,,inhibition [3]: 51%
NNC(=O)c1ccc2ccccc2c1,,inhibition [2]: 6%
CN(O)C(=O)/C=C/c1ccc2ccccc2c1,0.1 µM,
CN(O)S(=O)(=O)c1ccc2ccccc2c1,,inhibition [11]: 6%
C/C(=C\c1ccc2ccccc2c1)C(=O)N(C)O,0.47 µM,
C/C(=C\C(=O)N(C)O)c1ccc2ccccc2c1,0.12 µM,
O=C(NO)c1ccc(I)cc1,15 µM,

# The next lines start with results.
IC50 [1],SMILES,other results
6.5 µM,CCCCCCCOc1ccc2cc(C(=O)NO)ccc2c1,
27 µM,O=C(Cc1cccc2ccccc12)NO,
0.082 µM,CC(C)N(O)C(=O)/C=C/c1ccc2ccccc2c1,
0.022 µM,Cc1cc(C)c(-c2ccc(/C=C/C(=O)N(C)O)cc2)c(C)c1,
23 µM,O=C(NO)c1ccc([N+](=O)[O-])cc1,
1.3 µM,CN(O)C(=O)c1ccc2ccccc2c1,
14 µM,O=C(NO)c1ccc2ccccc2c1,
0.064 µM,Cc1cc(C)c(-c2ccc(C(=O)N(C)O)cc2)c(C)c1,
8.2 µM,COc1ccc2cc(C(=O)NO)ccc2c1,
61 µM,N#Cc1ccc(C(=O)NO)cc1,
190 µM,O=C(NO)c1ccc(O)cc1,
12 µM,O=C(/C=C/c1ccccc1)NO,
0.33 µM,O=C(NO)c1ccc(-c2ccc3ccccc3c2)cc1,
27 µM,O=C(NO)c1ccc(C(F)(F)F)cc1,
